Test results published in publication PMC8332596 (Clinical Pharmacokinetics, 2021).
Read-outs that look alike come from different tables or passages of the source.

Assays:
[1] = dose range 0.5 to 15 mg, single-dose levels and steady state; cited from earlier work
[2] = format: in vivo, human; conditions: single 5 mg SC; for tmax median of differences (90% CI): Hodges–Lehmann; for tmax: median (range)
How it was run: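 Single SC 5 mg dose given on day 1. Plasma was drawn predose and at 8, 12, 24, 48, 72, 96, 168, 336 and 648 h, then stored at about −70 °C. Drug was immunoprecipitated and quantified by LC–high-resolution MS (HESI, positive ion) over 2.00–500.00 ng/mL. Noncompartmental analysis used actual times, trapezoidal AUClast and log-linear λz. Log AUC/Cmax ratios versus control came from ANOVA with 90% CI; tmax by Hodges–Lehmann.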

[3] = Immunogenicity: antidrug antibodies in serum; format: in vivo, human; conditions: single 5 mg SC, maximum of 30 days of ADA monitoring postdose
[4] = Safety and tolerability after a single subcutaneous dose of tirzepatide 5 mg; format: in vivo, human; conditions: single 5 mg SC
How it was run: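 Open-label phase I single-dose study in adults aged 18–85 y with BMI 19.0–40.0 kg/m2, grouped by MDRD eGFR. ESRD subjects were dialysed on high-flux polysulfone membranes. AEs were recorded at screening and on days 1, 2, 3, 4, 5, 8, 15 and ≥28. Glucose was checked predose, at 12–336 h and on day ≥28, with hypoglycaemia defined per ADA guidance. ISRs were assessed to 48 h. Labs (incl. amylase/lipase), vitals and ECGs were taken at set visits.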

[5] = cited from earlier work
[6] = once-weekly dulaglutide 1.5 mg; patients with T2D; cited from earlier work
[7] = moderate renal impairment, N = 8
[8] = mild-to-moderate renal impairment

**Q.** With `CC[C@H](C)[C@H](NC(=O)[C@H](CC(C)C)NC(=O)[C@H](Cc1c[nH]c2ccccc12)NC(=O)[C@H](CCC(N)=O)NC(=O)[C@@H](NC(=O)[C@H](Cc1ccccc1)NC(=O)[C@H](C)NC(=O)[C@H](CCCCNC(=O)COCCOCCNC(=O)COCCOCCNC(=O)CC[C@H](NC(=O)CCCCCCCCCCCCCCCCCCC(=O)O)C(=O)O)NC(=O)[C@H](CCC(N)=O)NC(=O)[C@H](C)NC(=O)[C@@H](NC(=O)[C@H](CCCCN)NC(=O)[C@H](CC(=O)O)NC(=O)[C@H](CC(C)C)NC(=O)C(C)(C)NC(=O)[C@@H](NC(=O)[C@H](CO)NC(=O)[C@H](Cc1ccc(O)cc1)NC(=O)[C@H](CC(=O)O)NC(=O)[C@H](CO)NC(=O)[C@@H](NC(=O)[C@H](Cc1ccccc1)NC(=O)[C@@H](NC(=O)CNC(=O)[C@H](CCC(=O)O)NC(=O)C(C)(C)NC(=O)[C@@H](N)Cc1ccc(O)cc1)[C@@H](C)O)[C@@H](C)O)[C@@H](C)CC)[C@@H](C)CC)C(C)C)C(=O)N[C@@H](C)C(=O)NCC(=O)NCC(=O)N1CCC[C@H]1C(=O)N[C@@H](CO)C(=O)N[C@@H](CO)C(=O)NCC(=O)N[C@@H](C)C(=O)N1CCC[C@H]1C(=O)N1CCC[C@H]1C(=O)N1CCC[C@H]1C(=O)N[C@@H](CO)C(N)=O` [tirzepatide] as the molecule, how does the “dose dependence of PK” value [1] read?
**A.** Its value is “linear and dose-proportional”.

**Q.** What about the half-life ([2]; human, plasma, sc, 5 mg, t½, ESRD, n = 8, geometric mean (range)) of the same molecule?
**A.** Its half-life is 151 h.

**Q.** What about the “tmax median of differences (90% CI)” value ([2]; ESRD vs normal renal function) of the same molecule?
**A.** Its value is 0.00 h.

**Q.** And the tmax ([2]; ESRD, n = 8)?
**A.** The tmax was 48.00 (24.00–96.00) h.

**Q.** And the “relationship between exposure (Cmax, AUClast, AUC∞) and MDRD eGFR” value ([2]; linear regression, eGFR as continuous variable)?
**A.** The value was “did not show a relationship”.

**Q.** What about the “higher AUClast versus control” value ([2]; mild renal impairment group classified by CLCR (Cockcroft–Gault)) of the same molecule?
**A.** The value was 23%.

**Q.** And the “tmax median of differences (90% CI)” value ([2]; mild renal impairment vs normal renal function)?
**A.** The value was 0.00 h.

**Q.** What about the t½ ([2]; mild renal impairment, n = 8, geometric mean (range)) of the same molecule?
**A.** The t½ was 121 (94.6–138) h.

**Q.** And the tmax ([2]; mild renal impairment, n = 8)?
**A.** Its tmax is 48.00 (12.00–96.00) h.

**Q.** And the “increase in AUCs versus normal renal function” value ([2]; moderate renal impairment group)?
**A.** Its value is 25–29%.

**Q.** What about the “geometric mean AUClast higher than control group” value ([2]; moderate renal impairment vs control, 90% CI 1.04–1.52) of the same molecule?
**A.** Its value is 25%.

**Q.** And the “geometric mean AUC∞ higher than control group” value ([2]; moderate renal impairment vs control, 90% CI 1.07–1.56)?
**A.** Its value is 29%.

**Q.** What about the “treatment-emergent antidrug antibodies (ADAs)” value [3] of the same molecule?
**A.** Its value is “No treatment-emergent ADAs were detected”.

**Q.** What about the “number of subjects with AEs related to tirzepatide” value (“number of subjects with AEs related” below) ([4]; ESRD group (37.5%)) of the same molecule?
**A.** The value was 3.

**Q.** And the Abdominal distention ([4]; ESRD, N = 8)?
**A.** Its Abdominal distention is 0 (0.0) n (%).

**Q.** And the Back pain ([4]; ESRD, N = 8)?
**A.** The Back pain was 0 (0.0) n (%).

**Q.** And the Deaths ([4]; ESRD, N = 8)?
**A.** The Deaths was 0 (0.0) n (%).

**Q.** And the Diarrhea ([4]; ESRD, N = 8)?
**A.** Its Diarrhea is 0 (0.0) n (%).

**Q.** And the Headache ([4]; ESRD, N = 8)?
**A.** Its Headache is 0 (0.0) n (%).

**Q.** What about the Nausea ([4]; ESRD, N = 8) of the same molecule?
**A.** Its Nausea is 1 (12.5) n (%).

**Q.** And the “Serious AEs” value ([4]; ESRD, N = 8)?
**A.** Its value is 0 (0.0) n (%).

**Q.** What about the “Treatment-emergent AEs” value ([4]; ESRD, N = 8) of the same molecule?
**A.** The value was 3 (37.5) n (%).

**Q.** And the Vomiting ([4]; ESRD, N = 8)?
**A.** The Vomiting was 2 (25.0) n (%).

**Q.** What about the “alterations in laboratory, vital signs values, ECGs, or blood glucose monitoring” value ([4]; all groups) of the same molecule?
**A.** The value was “no clinically significant alterations”.

**Q.** What about the severe hypoglycemic events ([4]; all groups) of the same molecule?
**A.** Its severe hypoglycemic events is “no severe hypoglycemic events”.

**Q.** What about the “discontinuations due to AEs, serious AEs, deaths” value ([4]; all groups, 45 subjects) of the same molecule?
**A.** Its value is “No discontinuations due to AEs, serious AEs, or deaths”.

**Q.** What about the tolerability ([4]; all treatment groups) of the same molecule?
**A.** The tolerability was “well-tolerated”.

**Q.** And the “injection-site reactions (ISRs)” value ([4]; assessed predose and 0, 6, 12, 24, 48 h postdose)?
**A.** Its value is “No ISRs were reported”.

**Q.** What about the “number of subjects with AEs related” value ([4]; control group (7.1%)) of the same molecule?
**A.** The value was 1.

**Q.** And the “number of subjects with AEs related” value ([4]; mild renal impairment group (37.5%))?
**A.** Its value is 3.

**Q.** What about the Abdominal distention ([4]; mild renal impairment, N = 8) of the same molecule?
**A.** Its Abdominal distention is 0 (0.0) n (%).

**Q.** And the Back pain ([4]; mild renal impairment, N = 8)?
**A.** The Back pain was 1 (12.5) n (%).

**Q.** And the Deaths ([4]; mild renal impairment, N = 8)?
**A.** Its Deaths is 0 (0.0) n (%).

**Q.** What about the Diarrhea ([4]; mild renal impairment, N = 8) of the same molecule?
**A.** The Diarrhea was 1 (12.5) n (%).

**Q.** What about the Headache ([4]; mild renal impairment, N = 8) of the same molecule?
**A.** The Headache was 0 (0.0) n (%).

**Q.** And the Nausea ([4]; mild renal impairment, N = 8)?
**A.** Its Nausea is 1 (12.5) n (%).

**Q.** What about the “Serious AEs” value ([4]; mild renal impairment, N = 8) of the same molecule?
**A.** The value was 0 (0.0) n (%).

**Q.** What about the “Treatment-emergent AEs” value ([4]; mild renal impairment, N = 8) of the same molecule?
**A.** The value was 3 (37.5) n (%).

**Q.** What about the Vomiting ([4]; mild renal impairment, N = 8) of the same molecule?
**A.** The Vomiting was 0 (0.0) n (%).

**Q.** What about the “number of subjects with AEs related” value ([4]; moderate renal impairment group (37.5%)) of the same molecule?
**A.** The value was 3.

**Q.** And the Abdominal distention [4, 7]?
**A.** Its Abdominal distention is 1 (12.5) n (%).

**Q.** What about the Back pain [4, 7] of the same molecule?
**A.** The Back pain was 1 (12.5) n (%).

**Q.** What about the Deaths [4, 7] of the same molecule?
**A.** Its Deaths is 0 (0.0) n (%).

**Q.** What about the Diarrhea [4, 7] of the same molecule?
**A.** Its Diarrhea is 1 (12.5) n (%).

**Q.** And the Headache [4, 7]?
**A.** The Headache was 0 (0.0) n (%).

**Q.** And the Nausea [4, 7]?
**A.** The Nausea was 0 (0.0) n (%).

**Q.** And the “Serious AEs” value [4, 7]?
**A.** Its value is 0 (0.0) n (%).

**Q.** What about the “Treatment-emergent AEs” value [4, 7] of the same molecule?
**A.** The value was 3 (37.5) n (%).

**Q.** What about the Vomiting [4, 7] of the same molecule?
**A.** Its Vomiting is 0 (0.0) n (%).

**Q.** And the Abdominal distention ([4]; normal renal function, N = 14)?
**A.** Its Abdominal distention is 0 (0.0) n (%).

**Q.** And the Back pain ([4]; normal renal function, N = 14)?
**A.** Its Back pain is 0 (0.0) n (%).

**Q.** What about the Deaths ([4]; normal renal function, N = 14) of the same molecule?
**A.** Its Deaths is 0 (0.0) n (%).

**Q.** And the Diarrhea ([4]; normal renal function, N = 14)?
**A.** The Diarrhea was 0 (0.0) n (%).

**Q.** And the Headache ([4]; normal renal function, N = 14)?
**A.** Its Headache is 1 (7.1) n (%).

**Q.** What about the Nausea ([4]; normal renal function, N = 14) of the same molecule?
**A.** The Nausea was 0 (0.0) n (%).

**Q.** What about the “Serious AEs” value ([4]; normal renal function, N = 14) of the same molecule?
**A.** The value was 0 (0.0) n (%).

**Q.** And the “Treatment-emergent AEs” value ([4]; normal renal function, N = 14)?
**A.** The value was 1 (7.1) n (%).

**Q.** What about the Vomiting ([4]; normal renal function, N = 14) of the same molecule?
**A.** The Vomiting was 0 (0.0) n (%).

**Q.** What about the “treatment-related AEs” value ([4]; severe renal impairment group) of the same molecule?
**A.** The value was “No treatment-related AEs were reported”.

**Q.** And the Abdominal distention ([4]; severe renal impairment, N = 7)?
**A.** The Abdominal distention was 0 (0.0) n (%).

**Q.** And the Back pain ([4]; severe renal impairment, N = 7)?
**A.** Its Back pain is 0 (0.0) n (%).

**Q.** What about the Deaths ([4]; severe renal impairment, N = 7) of the same molecule?
**A.** The Deaths was 0 (0.0) n (%).

**Q.** And the Diarrhea ([4]; severe renal impairment, N = 7)?
**A.** Its Diarrhea is 0 (0.0) n (%).

**Q.** And the Headache ([4]; severe renal impairment, N = 7)?
**A.** The Headache was 0 (0.0) n (%).

**Q.** What about the Nausea ([4]; severe renal impairment, N = 7) of the same molecule?
**A.** The Nausea was 0 (0.0) n (%).

**Q.** What about the “Serious AEs” value ([4]; severe renal impairment, N = 7) of the same molecule?
**A.** The value was 0 (0.0) n (%).

**Q.** And the “Treatment-emergent AEs” value ([4]; severe renal impairment, N = 7)?
**A.** Its value is 0 (0.0) n (%).

**Q.** What about the Vomiting ([4]; severe renal impairment, N = 7) of the same molecule?
**A.** Its Vomiting is 0 (0.0) n (%).

**Q.** With albiglutide as the molecule, how does the “PK versus subjects with normal renal function” value [5, 8] read?
**A.** The value was “not significantly altered”.

**Q.** With dulaglutide as the molecule, how does the HbA1c reduction [6] read?
**A.** The HbA1c reduction was ≤ 1.1%.

**Q.** What about the body weight reduction [6] of the same molecule?
**A.** Its body weight reduction is ≤ 2.7 kg.

**Q.** What about the “influence of the extent of renal impairment on PK” value [5] of the same molecule?
**A.** The value was “not influenced”.

**Q.** With exenatide as the molecule, how does the “PK changes versus subjects with normal renal function” value ([5]; subcutaneous, mild-to-moderate renal impairment) read?
**A.** The value was “clinically acceptable”.

**Q.** Which “PK versus subjects with normal renal function” value [5, 8] does the source give for liraglutide here?
**A.** The value was “not significantly altered”.

**Q.** With lixisenatide as the molecule, how does the “differences in PK versus subjects with normal renal function” value [5, 8] read?
**A.** Its value is “no significant differences”.

**Q.** And the drug exposure ([5]; severe renal impairment)?
**A.** Its drug exposure is “may be increased”.

**Q.** With semaglutide as the molecule, how does the “impact of renal impairment on plasma PK” value ([5]; oral) read?
**A.** Its value is “lack of impact”.
